Experimental data reported in article PMC6800648 (Cell chemical biology, 2019).
“And” between values parts separate entries of the source, which are not always exact repeats. Identical values can stand only once. Blank lines part the entries; values can stand above or below the molecule they belong to. Numbered stars: 1 amine (or outer) side, 2 acyl side, 3 side chain; on linkers, the order of the positions; unused ones are H or OH. Square brackets hold non-standard residues; d marks the D form. Peptide text beside a SMILES is read from it. * marks the point of attachment. NH(CH2CH2O)11C2H4NHBiotinyl = O=C(CCCC[C@@H]1SC[C@@H]2NC(=O)N[C@@H]21)NCCOCCOCCOCCOCCOCCOCCOCCOCCOCCOCCOCCN*; Lys(Me,2-norbornyl) = CN(CCCC[C@H](N)C(=O)O)C1CC2CCC1C2; X10 = CN(CCCC[C@H](N[*:1])C(=O)[*:2])C1C2CC3CC(C2)CC1C3; Benzoyl(4-tBu) = CC(C)(C)c1ccc(C(=O)*)cc1

Tests used:
CBX7 [1] = molecular target: T1, CBX7 (Mus musculus, UniProt Q8VDS3); assay: Polycomb in-vivo Assay; format: cell-based
T1 sequence (Q8VDS3 2-69 limits assumed): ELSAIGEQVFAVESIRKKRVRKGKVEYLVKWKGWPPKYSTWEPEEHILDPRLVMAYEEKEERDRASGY

CBX7 [2] = molecular target: T2, CBX7 (Mus musculus, UniProt Q8VDS3); format: cell-based; conditions: TetOFF reporter cell line; UNC4976 compared to UNC3866 treatment
T2 sequence (Q8VDS3 1-158): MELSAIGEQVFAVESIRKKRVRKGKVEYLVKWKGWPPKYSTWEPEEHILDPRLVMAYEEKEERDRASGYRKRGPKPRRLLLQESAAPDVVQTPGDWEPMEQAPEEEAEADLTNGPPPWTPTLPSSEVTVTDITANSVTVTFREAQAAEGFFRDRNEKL

mESCs = assay: CellTiter-Glo viability assay in mESCs; format: cell-based, mouse; conditions: 48 hr, at 100 μM
How it was run: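 Mouse ES cells, 5,000 per well, exposed in technical triplicate for 48 hr at 37°C to a ten-point three-fold dilution series prepared from 50 mM DMSO stocks (0.2% DMSO final). Media-only wells served as negative controls. After equilibrating at room temperature, CellTiter-Glo was added, with 2 min shaking and 10 min settling, then luminescence read.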

CBX7 chromodomain [3] = molecular target: T3, CBX7 chromodomain (Homo sapiens, UniProt O95931); assay: Isothermal titration calorimetry; format: binding; conditions: ITC
T3 sequence (O95931 8-62): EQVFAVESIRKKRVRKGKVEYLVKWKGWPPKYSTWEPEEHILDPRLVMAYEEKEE
How it was run: (§1)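 ITC at 25 °C in 25 mM Tris-HCl pH 7.5, 150 mM NaCl, 2 mM β-mercaptoethanol. Typically 50 µM chromodomain in cell, 0.5 mM test compound in syringe (10:1 kept). Protein quantified by Edelhoch, compound by mass. One 0.2 µl injection then 26 × 1.5 µl injections at 180 s spacing; first point discarded. Kd from one-site nonlinear least-squares fit.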

CBX2 chromodomain = assay: Isothermal titration calorimetry; format: binding; conditions: from ITC Kd values
How it was run: as §1

CBX6 chromodomain = assay: Isothermal titration calorimetry; format: binding; conditions: from ITC Kd values
How it was run: as §1

CDYL2 chromodomain = assay: Isothermal titration calorimetry; format: binding; conditions: from ITC Kd values
How it was run: as §1

CBX7 and RING1B = molecular target: T4, CBX7 and RING1B (Mus musculus, UniProt Q8VDS3); assay: ChIP-qPCR / ChIP-seq in mESCs; format: cell-based; conditions: 4 hours, 20 μM
T4 sequence (Q8VDS3 1-158): T2 sequence (Q8VDS3 1-158)
T4 sequence (Q9CQJ4 2-336 partner limits assumed): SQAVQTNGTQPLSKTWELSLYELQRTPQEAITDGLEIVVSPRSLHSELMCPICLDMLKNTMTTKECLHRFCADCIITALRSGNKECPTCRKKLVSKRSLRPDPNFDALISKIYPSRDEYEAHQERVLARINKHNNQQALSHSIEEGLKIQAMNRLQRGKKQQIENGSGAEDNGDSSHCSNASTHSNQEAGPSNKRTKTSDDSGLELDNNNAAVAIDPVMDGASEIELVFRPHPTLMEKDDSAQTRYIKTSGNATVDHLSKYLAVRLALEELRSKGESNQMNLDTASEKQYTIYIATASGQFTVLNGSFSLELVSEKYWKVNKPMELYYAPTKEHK

SUZ12 and H3K27me3 = assay: Capture ChIP-seq in mESCs, SUZ12 and H3K27me3; format: cell-based, mouse
CBX7 chromodomain [4] = molecular target: T5, CBX7 chromodomain (Homo sapiens, UniProt O95931); assay: Fluorescence polarization; format: biochemical
T5 sequence (O95931 1-62): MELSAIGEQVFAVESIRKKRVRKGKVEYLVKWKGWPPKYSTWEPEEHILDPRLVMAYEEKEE
How it was run: (§2)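 Buffer: 25 mM Tris-HCl pH 7.4, 100 mM NaCl, 0.05% Tween-20, 2 mM DTT; 100 nM FAM-dsDNA or FAM-ANRIL-RNA; 0.2% DMSO; 30 min at RT. Compound titration: eight-point three-fold series from 100 µM with 30 µM CBX7 chromodomain. Ratio mode: CBX7 and test compound co-diluted at fixed 3:1 from 300 µM/100 µM. Polarisation normalised to a no-protein control; α fitted by the Stockton-Ehlert allosteric model.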

CBX7 chromodomain [5] = molecular target: T5, CBX7 chromodomain; assay: Fluorescence polarization; format: biochemical; remark: listed apart in the source
How it was run: as §2

CBX7 chromodomain [6] = molecular target: T5, CBX7 chromodomain; assay: Electrophoretic mobility shift assay; format: biochemical
How it was run: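 Buffer: 25 mM Tris-HCl pH 7.4, 100 mM NaCl, 0.05% Tween-20, 2 mM DTT. Compound runs used 150 µM CBX7 with 100 nM FAM-DNA probe and 50 µM test compound (0.3% DMSO); protein-only runs used a three-fold CBX7 series. Binding 20 min on ice. Native 10% Tris-glycine gel at 100 V, 4°C, 90 min in the dark. FAM fluorescence imaged, then Coomassie-stained.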

Polycomb target genes = assay: RT-qPCR mRNA expression in HEK293 cells; format: cell-based, human
How it was run: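 HEK293 cells were treated with test compounds at 6 µM and 20 µM for 2 days. RNA was reverse-transcribed and Polycomb target transcripts were quantified by qPCR with ~100–150 bp amplicons.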

[7] = tested on: 120 purified Kme reader domains; assay: Chromatin-associated domain array; format: binding; conditions: biotinylated ligand, fluorescently tagged streptavidin visualization
canonical PRC1 complex = assay: Chemiprecipitation; format: binding, human; conditions: PC3 cell lysates, western blot
How it was run: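 PC3 cells in DMEM/F12 plus 10% FBS were grown to 80–90% confluency, trypsinised, PBS-washed twice, and lysed fresh or after flash freezing. Lysates were pulled down with biotinylated test compounds. Beads were boiled in Laemmli buffer at 95 °C for 3 min, with 1% input. Proteins were separated by SDS-PAGE and blotted to PVDF. Primary antibody overnight at 4°C; infrared secondaries (1:10,000).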

[8] = Solubility observed in the Polycomb in-vivo Assay; conditions: above 30 mM in the Polycomb in-vivo Assay
[9] = molecular target: T6, CDYL2 chromodomain (residues 1–75 of NP_689555) (UniProt Q8N8U2 1-75); assay: ITC
T6 sequence (looked up): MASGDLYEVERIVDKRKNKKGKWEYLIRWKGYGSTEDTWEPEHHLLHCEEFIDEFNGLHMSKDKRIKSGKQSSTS

[10] = molecular target: T7, CBX2 chromodomain (residues 9–66 of NP_005180) (UniProt Q14781-1 9-66); assay: ITC
T7 sequence (looked up): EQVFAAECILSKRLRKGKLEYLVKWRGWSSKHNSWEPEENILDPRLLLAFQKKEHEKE

[11] = molecular target: T8, CBX6 chromodomain (residues 8–65 of NP_055107) (UniProt O95503 8-65); assay: ITC
T8 sequence (looked up): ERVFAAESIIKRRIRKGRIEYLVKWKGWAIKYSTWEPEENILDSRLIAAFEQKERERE

CBX7 chromodomain [12] = molecular target: CBX7 chromodomain (UniProt O95931 8-62); assay: fluorescence polarization
[13] = 1:3 ratio of compound to protein titration
[14] = Stockton/Ehlert allosteric binding model, 1:3 compound to CBX7, 100 nM FAM-ANRIL-RNA

- EC50 (CBX7 [1]): 3210 ± 352 nM
- fold more potent than UNC3866 in the CBX7 reporter cell line (CBX7 [1]; EC50 ratio versus UNC3866): ~ 14 fold and 14 fold
- derepression of the GFP reporter gene / maintenance of Polycomb silencing (CBX7 [2]): enhanced
- affinity for CBX4 and CBX7 compared (CBX7 chromodomain [3]): equipotent affinity
- CBX7 and RING1B binding at PRC1 target TSSs (CBX7 and RING1B): substantially reduced
- reduction in SUZ12 binding and H3K27me3 (SUZ12 and H3K27me3): only a mild or insignificant reduction
- change of fluorescence polarization on compound titration (CBX7 chromodomain [4]; 30 μM CBX7 chromodomain, 100 nM FAM-dsDNA): increased polarization
- enhancement in CBX7 affinity for FAM-dsDNA (CBX7 chromodomain [4]; [13]): significant enhancement
- allosteric modulator class of oligonucleotide binding (CBX7 chromodomain [4]; FP data fit to the Stockton/Ehlert allosteric binding model): positive allosteric modulator
- α (factor of enhancement of CBX7 affinity for the DNA probe) (CBX7 chromodomain [4]; Stockton/Ehlert allosteric binding model, 1:3 compound to CBX7, 100 nM FAM-dsDNA): 4.2
- effect on CBX7 binding to FAM-ANRIL-RNA (CBX7 chromodomain [5]; [13]): promoted enhanced CBX7 binding to RNA
- α (factor of enhancement of CBX7 affinity for the RNA probe) (CBX7 chromodomain [5]; [14]): 4.0
- β (ratio of FP factors between [RNA:CBX7:UNC] and [RNA:CBX7]) (CBX7 chromodomain [5]; [14]): 1.1
- binding to CBX7 by Coomassie stain (higher molecular weight band shifts) (CBX7 chromodomain [6]; EMSA gel): showed binding to CBX7
- effect on FAM-dsDNA binding to CBX7 (CBX7 chromodomain [6]; EMSA, 150 mM CBX7 and 100 nM FAM-dsDNA probe, 1:3 ratio of compound to CBX7): enhanced FAM-dsDNA binding
Molecule: COC(=O)[C@H](CO)NC(=O)[C@H](CCCCN(C)C1CC2CCC1C2)NC(=O)[C@H](CC(C)C)NC(=O)[C@H](C)NC(=O)[C@H](Cc1ccccc1)NC(=O)c1ccc(C(C)(C)C)cc1 (stereo partly drawn) [UNC4976, methyl N^6-(bicyclo[2.2.1]heptan-2-yl)-N^2-(4-(tert-butyl)benzoyl)-L-phenylalanyl-L-alanyl-L-leucyl-N^6-methyl-L-lysyl-L-serinate] ({Benzoyl(4-tBu)}-FAL[Lys(Me,2-norbornyl)]S-OMe)
- mESC viability upon compound treatment (mESCs): weak toxicity
- selectivity for CBX4/7 over CBX2 (CBX2 chromodomain): 28 fold
- selectivity for CBX4/7 over CBX6 (CBX6 chromodomain): 9 fold
- selectivity for CBX4/7 over CDYL2 (CDYL2 chromodomain): 8 fold
- effect on transcription of Polycomb target genes (Polycomb target genes; HEK293, 6 μM and 20 μM, 2 days): pronounced increase in transcription
- fold higher expression than UNC3866 treatment at the same concentration (Polycomb target genes; HEK293, in some cases): 8 fold

Molecule: CC(C)C[C@H](NC(=O)[C@H](C)NC(=O)[C@H](Cc1ccccc1)NC(=O)c1ccc(C(C)(C)C)cc1)C(=O)N[C@@H](CCCCN(C)C1CC2CCC1C2)C(=O)N[C@@H](CO)C(=O)NCCOCCOCCOCCOCCOCCOCCOCCOCCOCCOCCOCCNC(=O)CCCC[C@@H]1SC[C@@H]2NC(=O)N[C@@H]21 (stereo partly drawn) [UNC5355, N-((2S,5S,8S,11S,14S)-11-(4-(bicyclo[2.2.1]heptan-2-yl(methyl)amino)butyl)-14-(hydroxymethyl)-8-isobutyl-5-methyl-3,6,9,12,15,53-hexaoxo-57-((3aS,4S,6aR)-2-oxohexahydro-1H-thieno[3,4-d]imidazol-4-yl)-1-phenyl-19,22,25,28,31,34,37,40,43,46,49-undecaoxa-4,7,10,13,16,52-hexaazaheptapentacontan-2-yl)-4-(tert-butyl)benzamide] ({Benzoyl(4-tBu)}-FAL[Lys(Me,2-norbornyl)]S-{NH(CH2CH2O)11C2H4NHBiotinyl})
- selectivity profile on CADOR microarray [7]: binding interactions were only detected for all five Polycomb CBX chromodomains and a small subset of CDY chromodomains
- pulldown of CBX2 and CBX6 (canonical PRC1 complex): not detected
- pulldown of canonical PRC1 components (CBX4, CBX7, CBX8, RING1B, BMI1) (canonical PRC1 complex): all five components previously mentioned were similarly pulled down

- EC50 (CBX7 [1]): 1020 ± 175 nM
- solubility in this assay [8]: markedly poor solubility
Molecule: COC(=O)[C@H](CO)NC(=O)[C@H](CCCCN(C)C1C2CC3CC(C2)CC1C3)NC(=O)[C@H](CC(C)C)NC(=O)[C@H](C)NC(=O)[C@H](Cc1ccccc1)NC(=O)c1ccc(C(C)(C)C)cc1 (stereo partly drawn) [UNC6373, methyl N^6-((1S,3S,5S,7S)-adamantan-2-yl)-N^2-(4-(tert-butyl)benzoyl)-L-phenylalanyl-L-alanyl-L-leucyl-N^6-methyl-L-lysyl-L-serinate] ({Benzoyl(4-tBu)}-FAL[X10]S-OMe)

- fold selectivity for CBX4/7 over CDYL2 [9]: 8 fold
- fold selectivity for CBX4/7 over CBX2 [10]: 28 fold
- fold selectivity for CBX4/7 over CBX6 [11]: 9 fold
B1: UNC4976 (peptide)
peptide: FALKS
modifications: N-terminal 4-(tert-butyl)benzoyl cap on Phe1; Lys4 is N6-(bicyclo[2.2.1]heptan-2-yl)-N6-methyl-L-lysine (N6-methyl-N6-norbornyl lysine); C-terminal methyl ester on Ser5

Molecule: UGGAGUUGCGUUCCA (structured_RNA) [FAM-ANRIL-RNA (ANRIL Loop C) FP probe]
- binding signal (CBX7 chromodomain [12]): 4 fold affinity (alpha)
